Measured values reported in ChEMBL document CHEMBL5230163, “Design, synthesis and antibacterial evaluation of a novel class of tetrahydrobenzothiophene derivatives” (2023).
Converted amounts (≈) assume the structure as drawn. The source made the active and inactive calls. No cut-off for these calls is given here.

Experiments:
[1] = system: Staphylococcus aureus; assay: Antibacterial activity against Staphylococcus aureus ATCC 25923 assessed as inhibition of bacterial growth by standard broth microdilution method; assay type: functional
Procedure, shortened: (§1)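 Broth microdilution in 96-well plates. Overnight culture (5 μl) moved into 5 ml fresh medium and grown to log phase, then diluted to 2 × 10^6 CFU ml−1. Each well received 100 μl cell suspension plus 100 μl of compound at various concentrations (200 μl final). Read-out was MIC. Run three times.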

[2] = system: Escherichia coli; assay: Antibacterial activity against Escherichia coli ATCC 25922 assessed as inhibition of bacterial growth by standard broth microdilution method; assay type: functional; procedure, shortened: as §1
[3] = system: Salmonella; assay: Antibacterial activity against Salmonella ATCC 12022 assessed as inhibition of bacterial growth by standard broth microdilution method; assay type: functional; procedure, shortened: as §1
[4] = system: Pseudomonas aeruginosa; assay: Antibacterial activity against Pseudomonas aeruginosa ATCC 27853 assessed as inhibition of bacterial growth by standard broth microdilution method; assay type: functional; procedure, shortened: as §1
[5] = system: Salmonella; assay: Antibacterial activity against Salmonella ATCC 12022 assessed as inhibition of bacterial growth at 0.5XMIC measured for 24 hrs by time-kill assay; assay type: functional, organism-based
[6] = system: Pseudomonas aeruginosa; assay: Antibacterial activity against Pseudomonas aeruginosa ATCC 27853 assessed as reduction in living bacterial cell counts at 1X to 4XMIC measured within 2 hrs by time-kill assay; assay type: functional, organism-based
[7] = system: Salmonella; assay: Antibacterial activity against Salmonella ATCC 12022 assessed as reduction in living bacterial cell counts at 1X to 4XMIC measured within 2 hrs by time-kill assay; assay type: functional, organism-based
[8] = system: Pseudomonas aeruginosa; assay: Antibacterial activity against Pseudomonas aeruginosa ATCC 27853 assessed as inhibition of bacterial growth at 0.5XMIC measured for 24 hrs by time-kill assay; assay type: functional, organism-based
[9] = system: Salmonella; assay: Bacteriostatic activity against Salmonella ATCC 12022 at 1X to 4XMIC measured after 2 to 24 hrs by time-kill assay; assay type: functional, organism-based; conditions: time 2-24 hrs
[10] = system: Pseudomonas aeruginosa; assay: Bacteriostatic activity against Pseudomonas aeruginosa ATCC 27853 at 1X to 4XMIC measured after 2 to 24 hrs by time-kill assay; assay type: functional, organism-based; conditions: time 2-24 hrs

| Compound | MIC [1] [µM] | MIC [2] [µM] | MIC [3] [µM] | MIC [4] [µM] | Activity [5] | Activity [6] | Activity [7] | Activity [8] | Activity [9] | Activity [10] |
| --- | --- | --- | --- | --- | --- | --- | --- | --- | --- | --- |
| CCC1CCc2c(sc(NC(=O)c3ccc(F)cc3F)c2C(=O)O)C1 (stereo unspecified) | 3.42 (≈ 1.25 µg/mL) | 1.71 (≈ 0.625 µg/mL) | 1.71 (≈ 0.625 µg/mL) | 1.71 (≈ 0.625 µg/mL) |  |  |  |  |  |  |
| CCC1CCc2c(sc(NC(=O)c3cccc([N+](=O)[O-])c3F)c2C(=O)O)C1 (stereo unspecified) | 1.25 (≈ 0.491 µg/mL) | 19.9 (≈ 7.82 µg/mL) | 19.9 (≈ 7.82 µg/mL) | 0.61 (≈ 0.239 µg/mL) |  |  |  |  |  |  |
| Cc1ccc(C(=O)Nc2sc3c(c2C(=O)O)CCC(C)C3)c(C)c1 (stereo unspecified) | 1.43 (≈ 0.491 µg/mL) | 5.69 (≈ 1.95 µg/mL) | 1.43 (≈ 0.491 µg/mL) | 1.43 (≈ 0.491 µg/mL) |  |  |  |  |  |  |
| COc1ccc(C(=O)Nc2sc3c(c2C(=O)O)CCC(C)C3)cc1 (stereo unspecified) | 1.42 (≈ 0.49 µg/mL) | 1.42 (≈ 0.49 µg/mL) | 90.6 (≈ 31.3 µg/mL) | 45.3 (≈ 15.6 µg/mL) |  |  |  |  |  |  |
| CCC1CCc2c(sc(NC(=O)c3ccc(Cl)cc3)c2C(=O)O)C1 (stereo unspecified) | 3.44 (≈ 1.25 µg/mL) | 3.44 (≈ 1.25 µg/mL) | 1.72 (≈ 0.626 µg/mL) | 3.44 (≈ 1.25 µg/mL) |  |  |  |  |  |  |
| Cc1c(C(=O)Nc2sc3c(c2C(=O)O)CCC(C)C3)cccc1[N+](=O)[O-] (stereo unspecified) | 83.6 (≈ 31.3 µg/mL) | 0.64 (≈ 0.24 µg/mL) | 1.31 (≈ 0.49 µg/mL) | 1.31 (≈ 0.49 µg/mL) |  |  |  |  |  |  |
| CC1CCc2c(sc(NC(=O)c3cc(Cl)ccc3F)c2C(=O)O)C1 (stereo unspecified) | 2.66 (≈ 0.978 µg/mL) | 1.33 (≈ 0.489 µg/mL) | 1.33 (≈ 0.489 µg/mL) | 1 (≈ 0.368 µg/mL) |  |  |  |  |  |  |
| O=C(O)c1cn(C2CC2)c2cc(N3CCNCC3)c(F)cc2c1=O [CIPROFLOXACIN] |  | 1.27 (≈ 0.421 µg/mL) | 2.54 (≈ 0.842 µg/mL) | 10.1 (≈ 3.35 µg/mL) |  |  |  |  |  |  |
| CC1CCc2c(sc(NC(=O)c3ccccc3)c2C(=O)O)C1 (stereo unspecified) | 99.2 (≈ 31.3 µg/mL) | 1.56 (≈ 0.492 µg/mL) | 1.56 (≈ 0.492 µg/mL) | 1.56 (≈ 0.492 µg/mL) |  |  |  |  |  |  |
| O=C(Nc1sc2c(c1C(=O)O)CCCC2)c1ccc(Cl)cc1 | 1.46 (≈ 0.49 µg/mL) | 1.46 (≈ 0.49 µg/mL) | 1.46 (≈ 0.49 µg/mL) | 1.46 (≈ 0.49 µg/mL) |  |  |  |  |  |  |
| CC1CCc2c(sc(NC(=O)c3c(F)cccc3F)c2C(=O)O)C1 (stereo unspecified) | 1.4 (≈ 0.492 µg/mL) | 11.1 (≈ 3.9 µg/mL) | 1.4 (≈ 0.492 µg/mL) | 1.4 (≈ 0.492 µg/mL) |  |  |  |  |  |  |
| CCC1CCc2c(sc(NC(=O)c3ccc(F)cc3)c2C(=O)O)C1 (stereo unspecified) | 1.8 (≈ 0.625 µg/mL) | 1.8 (≈ 0.625 µg/mL) | 7.19 (≈ 2.5 µg/mL) | 7.19 (≈ 2.5 µg/mL) |  |  |  |  |  |  |
| CCC1CCc2c(sc(NC(=O)c3ccccc3)c2C(=O)O)C1 (stereo unspecified) | 11.8 (≈ 3.9 µg/mL) | 1.49 (≈ 0.491 µg/mL) | 0.73 (≈ 0.24 µg/mL) | 0.73 (≈ 0.24 µg/mL) |  |  |  |  |  |  |
| CCC1CCc2c(sc(NC(=O)c3ccccc3Cl)c2C(=O)O)C1 (stereo unspecified) | 1.72 (≈ 0.626 µg/mL) | 1.72 (≈ 0.626 µg/mL) | 1.72 (≈ 0.626 µg/mL) | 1.72 (≈ 0.626 µg/mL) |  |  |  |  |  |  |
| CCC1CCc2c(sc(NC(=O)c3ccc(C)cc3C)c2C(=O)O)C1 (stereo unspecified) | 3.5 (≈ 1.25 µg/mL) | 3.5 (≈ 1.25 µg/mL) | 1.75 (≈ 0.626 µg/mL) | 1.75 (≈ 0.626 µg/mL) |  |  |  |  |  |  |
| GENTAMICIN | 1.27 |  |  |  |  |  |  |  |  |  |
| CCC1CCc2c(sc(NC(=O)c3cc([N+](=O)[O-])cc([N+](=O)[O-])c3)c2C(=O)O)C1 (stereo unspecified) | 2.98 (≈ 1.25 µg/mL) | 1.49 (≈ 0.625 µg/mL) | 1.49 (≈ 0.625 µg/mL) | 1.49 (≈ 0.625 µg/mL) |  |  |  |  |  |  |
| CC1CCc2c(sc(NC(=O)c3ccc(F)cc3)c2C(=O)O)C1 (stereo unspecified) | 1.47 (≈ 0.49 µg/mL) | 1.47 (≈ 0.49 µg/mL) | 1.47 (≈ 0.49 µg/mL) | 0.72 (≈ 0.24 µg/mL) |  |  |  |  |  |  |
| CC1CCc2c(sc(NC(=O)c3ccc(F)cc3F)c2C(=O)O)C1 (stereo unspecified) | 1.4 (≈ 0.492 µg/mL) | 22.2 (≈ 7.82 µg/mL) | 11.1 (≈ 3.9 µg/mL) | 11.1 (≈ 3.9 µg/mL) |  |  |  |  |  |  |
| CCC1CCc2c(sc(NC(=O)c3ccc([N+](=O)[O-])cc3)c2C(=O)O)C1 (stereo unspecified) | 6.68 (≈ 2.5 µg/mL) | 6.68 (≈ 2.5 µg/mL) | 1.67 (≈ 0.625 µg/mL) | 1.67 (≈ 0.625 µg/mL) |  |  |  |  |  |  |
| CC1CCc2c(sc(NC(=O)c3ccccc3I)c2C(=O)O)C1 (stereo unspecified) | 1.11 (≈ 0.49 µg/mL) | 1.11 (≈ 0.49 µg/mL) | 0.54 (≈ 0.238 µg/mL) | 1 (≈ 0.441 µg/mL) | inactive | Active | Active | inactive | Active | Active |
